Results reported in ChEMBL document CHEMBL3621143, “Discovery of BMS-641988, a Novel Androgen Receptor Antagonist for the Treatment of Prostate Cancer” (ACS Med Chem Lett, 2015).
Activity calls are given as the source filed them. No cut-off for these calls is given here.

Tests used:
[1] = Drug metabolism in monkey hepatocytes assessed per 10^6 cells; format: ADME, cell-based, Macaca mulatta, Hepatocyte; conditions: rhesus monkey
In short: (§1)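 Metabolic rate in mouse, rat, dog, monkey and human hepatocyte incubations, expressed as pmol/min/10^6 cells.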

Rattus norvegicus = assay: In vivo antagonist activity at androgen receptor in immature Sprague-Dawley rat prostate weight model assessed as testosterone propionate-induced weight of seminal vesicles over full body weight at 10 mg/kg, po qd administered for 4 days; format: functional; design: scale not given: the % may be the effect or the level left
In short: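 Immature rat prostate weight PK/PD model. Oral dosing once daily at 1 or 10 mg/kg for 4 days. Seminal vesicle weight expressed as % of full body weight, n=3, scaled so testosterone-treated control = 100% and sham = 10%.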

[2] = Oral bioavailability in mouse at 10 mg/kg; format: ADME, organism-based; conditions: in vivo
In short: (§2)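 Single IV and oral doses in mouse and rat (IV 5, PO 10 mg/kg) and dog (IV 1, PO 2 mg/kg). Half-life, clearance, AUC0-∞ (µM*h) and %F derived from the plasma profiles.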

[3] = Half life in rat at 5 mg/kg, iv and 10 mg/kg, po; format: ADME, organism-based; conditions: in vivo; in short: as §2
[4] = Clearance in rat at 5 mg/kg, iv and 10 mg/kg, po; format: ADME, organism-based; conditions: in vivo; in short: as §2
Cytochrome P450 1A2 = target: T1, Cytochrome P450 1A2 (Homo sapiens, UniProt P05177); assay: Inhibition of human CYP1A2; format: ADME
T1 sequence (P05177 whole entry): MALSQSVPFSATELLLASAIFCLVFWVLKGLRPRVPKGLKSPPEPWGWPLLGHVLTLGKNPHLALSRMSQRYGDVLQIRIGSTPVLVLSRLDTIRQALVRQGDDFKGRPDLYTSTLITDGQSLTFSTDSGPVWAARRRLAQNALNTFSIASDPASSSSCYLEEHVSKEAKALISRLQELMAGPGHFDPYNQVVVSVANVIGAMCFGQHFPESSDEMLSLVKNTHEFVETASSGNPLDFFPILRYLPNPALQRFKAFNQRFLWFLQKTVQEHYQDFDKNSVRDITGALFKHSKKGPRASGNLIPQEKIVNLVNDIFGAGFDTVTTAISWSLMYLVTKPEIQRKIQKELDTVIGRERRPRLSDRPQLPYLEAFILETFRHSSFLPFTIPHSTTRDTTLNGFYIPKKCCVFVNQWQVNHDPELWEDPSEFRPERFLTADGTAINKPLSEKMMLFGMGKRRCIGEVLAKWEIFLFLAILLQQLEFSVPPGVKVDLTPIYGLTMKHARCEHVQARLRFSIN

[5] = Clearance in mouse at 5 mg/kg, iv and 10 mg/kg, po; format: ADME, organism-based; conditions: in vivo; in short: as §2
CWR22 [6] = assay: Antitumor activity against bicalutamide-resistant human CWR22 cells in Balb/c athymic (nu/nu) mouse CWR22-BMSLD1 prostate cancer xenograft model assessed as tumor growth inhibition at 90 mg/kg, po qd administered for 45 days measured from day 10 to 45 during compound dosing; format: functional, organism-based
In short: (§3)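 CWR22-BMSLD1 human prostate cancer xenograft. Oral once-daily dosing at 90 mg/kg for 45 days, or at 150 mg/kg for 35 days, with a vehicle group. Median tumor volume (mm3) tracked against days post implant.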

CWR22 [7] = assay: Antitumor activity against bicalutamide-resistant human CWR22 cells in Balb/c athymic (nu/nu) mouse CWR22-BMSLD1 prostate cancer xenograft model assessed as tumor growth inhibition at 90 mg/kg, po qd administered for 45 days measured for 10 days during compound dosing; format: functional, organism-based; in short: as §3
[8] = Half life in dog at 1 mg/kg, iv and 2 mg/kg, po; format: ADME, organism-based, Canis lupus familiaris; conditions: in vivo; in short: as §2
[9] = AUC (0 to infinity) in rat at 10 mg/kg, po; format: ADME, organism-based; design: dose 10 mg/kg, route oral, time infinity; conditions: in vivo; in short: as §2
Hepatocyte [10] = assay: Drug metabolism in mouse hepatocytes assessed per 10^6 cells; format: ADME, cell-based; in short: as §1
hERG = hERG (Homo sapiens, UniProt Q12809); assay: Inhibition of human ERG at 30 uM relative to control
hERG, sequence (Q12809 whole entry): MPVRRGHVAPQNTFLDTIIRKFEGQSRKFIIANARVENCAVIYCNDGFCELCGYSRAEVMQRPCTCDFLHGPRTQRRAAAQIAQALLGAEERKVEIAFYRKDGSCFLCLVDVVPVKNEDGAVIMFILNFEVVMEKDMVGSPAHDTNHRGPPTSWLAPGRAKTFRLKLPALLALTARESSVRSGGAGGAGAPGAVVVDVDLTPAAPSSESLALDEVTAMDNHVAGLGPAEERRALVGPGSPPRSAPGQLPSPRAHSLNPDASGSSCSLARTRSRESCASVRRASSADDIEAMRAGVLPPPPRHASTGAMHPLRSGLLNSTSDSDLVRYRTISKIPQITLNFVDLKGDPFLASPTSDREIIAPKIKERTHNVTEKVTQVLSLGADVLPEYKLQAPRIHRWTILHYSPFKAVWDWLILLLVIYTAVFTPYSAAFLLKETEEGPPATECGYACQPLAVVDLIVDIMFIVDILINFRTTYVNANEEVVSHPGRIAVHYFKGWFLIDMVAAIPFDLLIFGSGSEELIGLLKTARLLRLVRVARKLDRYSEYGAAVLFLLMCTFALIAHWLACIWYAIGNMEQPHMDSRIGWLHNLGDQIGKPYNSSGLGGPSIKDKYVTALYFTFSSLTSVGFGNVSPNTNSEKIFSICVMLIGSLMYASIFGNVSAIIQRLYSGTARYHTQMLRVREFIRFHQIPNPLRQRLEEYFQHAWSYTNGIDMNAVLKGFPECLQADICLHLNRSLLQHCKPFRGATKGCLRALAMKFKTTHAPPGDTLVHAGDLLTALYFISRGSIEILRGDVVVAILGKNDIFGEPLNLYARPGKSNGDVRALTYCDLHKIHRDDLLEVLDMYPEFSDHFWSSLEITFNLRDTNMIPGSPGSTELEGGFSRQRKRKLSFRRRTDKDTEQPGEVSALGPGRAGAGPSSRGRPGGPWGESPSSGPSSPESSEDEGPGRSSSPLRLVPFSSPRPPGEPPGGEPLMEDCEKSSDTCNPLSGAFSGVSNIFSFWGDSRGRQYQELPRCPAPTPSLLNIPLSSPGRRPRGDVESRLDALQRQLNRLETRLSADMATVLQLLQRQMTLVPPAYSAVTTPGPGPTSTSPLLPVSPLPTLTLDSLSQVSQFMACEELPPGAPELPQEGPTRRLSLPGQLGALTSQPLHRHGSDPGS

[11] = Fraction unbound in mouse plasma by equilibrium dialysis method; format: ADME, cell-free
In short: (§4)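 Plasma protein binding measured by equilibrium dialysis in mouse, rat, dog and human plasma, reported as % free.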

[12] = Fraction unbound in human plasma by equilibrium dialysis method; format: ADME, cell-free; in short: as §4
Cytochrome P450 2C9 = Cytochrome P450 2C9 (Homo sapiens, UniProt P11712); assay: Inhibition of human CYP2C9; format: ADME
Cytochrome P450 2C9, sequence (P11712 whole entry): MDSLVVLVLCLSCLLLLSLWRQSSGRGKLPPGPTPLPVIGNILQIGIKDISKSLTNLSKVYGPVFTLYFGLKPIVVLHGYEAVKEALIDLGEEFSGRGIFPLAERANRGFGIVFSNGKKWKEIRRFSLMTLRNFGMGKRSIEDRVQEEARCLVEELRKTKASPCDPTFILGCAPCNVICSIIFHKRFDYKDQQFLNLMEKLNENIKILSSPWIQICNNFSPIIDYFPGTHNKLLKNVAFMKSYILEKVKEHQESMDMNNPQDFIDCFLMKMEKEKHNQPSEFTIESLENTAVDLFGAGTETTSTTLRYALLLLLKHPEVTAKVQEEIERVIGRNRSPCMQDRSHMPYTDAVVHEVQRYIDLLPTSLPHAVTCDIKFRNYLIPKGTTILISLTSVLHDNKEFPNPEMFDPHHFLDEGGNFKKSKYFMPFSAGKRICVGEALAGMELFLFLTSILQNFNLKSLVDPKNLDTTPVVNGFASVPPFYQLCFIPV

[13] = Oral bioavailability in rat at 10 mg/kg; format: ADME, organism-based; conditions: in vivo; in short: as §2
[14] = AUC (0 to infinity) in mouse at 10 mg/kg, po; format: ADME, organism-based; design: dose 10 mg/kg, route oral, time infinity; conditions: in vivo; in short: as §2
[15] = Clearance in dog at 1 mg/kg, iv and 2 mg/kg, po; format: ADME, organism-based, Canis lupus familiaris; conditions: in vivo; in short: as §2
Hepatocyte [16] = assay: Drug metabolism in rat hepatocytes assessed per 10^6 cells; format: ADME, cell-based; in short: as §1
[17] = Oral bioavailability in dog at 2 mg/kg; format: ADME, organism-based, Canis lupus familiaris; conditions: in vivo; in short: as §2
[18] = AUC (0 to infinity) in mouse at 5 mg/kg, iv; format: ADME, organism-based; design: dose 5 mg/kg, time infinity, route intravenous; conditions: in vivo; in short: as §2
[19] = Fraction unbound in rat plasma by equilibrium dialysis method; format: ADME, cell-free; in short: as §4
Androgen receptor = target: T2, Androgen receptor (Homo sapiens, UniProt P10275); assay: Antagonist activity at androgen receptor in human MDA-MB-453 cells assessed as inhibition of DHT-induced PSA expression by alkaline phosphatase reporter gene assay; format: cell-based
T2 sequence (P10275 whole entry): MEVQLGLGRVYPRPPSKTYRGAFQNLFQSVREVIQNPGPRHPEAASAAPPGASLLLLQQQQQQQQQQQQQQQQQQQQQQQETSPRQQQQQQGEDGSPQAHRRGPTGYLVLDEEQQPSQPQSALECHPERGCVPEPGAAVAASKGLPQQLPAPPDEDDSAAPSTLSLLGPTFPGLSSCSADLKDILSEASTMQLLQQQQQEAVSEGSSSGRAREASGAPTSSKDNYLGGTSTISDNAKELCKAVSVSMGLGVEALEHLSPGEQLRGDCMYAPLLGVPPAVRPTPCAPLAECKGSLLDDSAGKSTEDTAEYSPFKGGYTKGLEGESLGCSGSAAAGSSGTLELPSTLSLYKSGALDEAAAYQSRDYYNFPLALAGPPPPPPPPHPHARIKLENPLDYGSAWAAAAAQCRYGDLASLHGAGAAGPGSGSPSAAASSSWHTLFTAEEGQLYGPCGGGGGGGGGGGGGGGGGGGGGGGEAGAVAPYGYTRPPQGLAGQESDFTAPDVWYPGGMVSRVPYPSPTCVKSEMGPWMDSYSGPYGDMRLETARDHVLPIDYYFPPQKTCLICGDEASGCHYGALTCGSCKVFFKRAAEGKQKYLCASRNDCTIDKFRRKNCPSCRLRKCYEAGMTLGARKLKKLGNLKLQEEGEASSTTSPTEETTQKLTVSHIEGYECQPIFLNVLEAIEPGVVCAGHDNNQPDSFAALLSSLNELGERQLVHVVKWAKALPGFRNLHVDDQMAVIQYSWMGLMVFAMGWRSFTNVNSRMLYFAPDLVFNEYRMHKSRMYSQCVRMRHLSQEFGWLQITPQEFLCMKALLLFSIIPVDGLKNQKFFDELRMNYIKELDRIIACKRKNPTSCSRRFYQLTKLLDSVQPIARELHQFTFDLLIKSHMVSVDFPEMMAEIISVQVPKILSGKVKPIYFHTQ

[20] = AUC (0 to infinity) in dog at 1 mg/kg, iv; format: ADME, organism-based, Canis lupus familiaris; design: dose 1 mg/kg, route intravenous, time infinity; conditions: in vivo; in short: as §2

**Q.** For CCS(=O)(=O)N[C@@H]1C[C@]2(C)O[C@]1(C)[C@@H]1C(=O)N(c3ccc(C#N)c(C(F)(F)F)c3)C(=O)[C@@H]12, which Drug metabolism [1] is on record?
**A.** 1 pmol/min

**Q.** And the Activity (Rattus norvegicus)?
**A.** 26%

**Q.** What about the bioavailability [2] of the same compound?
**A.** 94.7%

**Q.** What about the half-life [3] of the same compound?
**A.** 3.7 h

**Q.** What about the clearance [4] of the same compound?
**A.** 6.5 mL/min/kg

**Q.** And the IC50 (Cytochrome P450 1A2)?
**A.** > 40 µM

**Q.** What about the clearance [5] of the same compound?
**A.** 4.5 mL/min/kg

**Q.** And the TGI (CWR22 [6])?
**A.** Active

**Q.** What about the TGI (CWR22 [7]) of the same compound?
**A.** inactive

**Q.** And the half-life [8]?
**A.** 21.8 h

**Q.** And the AUC(0-inf) [9]?
**A.** 40.5 µM·h

**Q.** And the Drug metabolism (Hepatocyte [10])?
**A.** 0 pmol/min

**Q.** And the inhibition at 30 µM (hERG)?
**A.** 0%

**Q.** And the fraction unbound [11]?
**A.** 0.148

**Q.** And the fraction unbound [12]?
**A.** 0.104

**Q.** What about the IC50 (Cytochrome P450 2C9) of the same compound?
**A.** > 40 µM

**Q.** What about the bioavailability [13] of the same compound?
**A.** 63.9%

**Q.** What about the AUC(0-inf) [14] of the same compound?
**A.** 74.1 µM·h

**Q.** What about the clearance [15] of the same compound?
**A.** 0.35 mL/min/kg

**Q.** What about the Drug metabolism (Hepatocyte [16]) of the same compound?
**A.** 26 pmol/min

**Q.** And the bioavailability [17]?
**A.** 79%

**Q.** What about the AUC(0-inf) [18] of the same compound?
**A.** 39.1 µM·h

**Q.** And the fraction unbound [19]?
**A.** 0.106

**Q.** And the IC50 (Androgen receptor)?
**A.** 0.016 µM

**Q.** What about the AUC(0-inf) [20] of the same compound?
**A.** 102 µM·h
